In data set [1] the test system is human epithelial colorectal adenocarcinoma Caco-2. Description: WST-1-based cytotoxicity assay, Caco-2. It counts as cell-based. The following applies: read-out: IC50 values for MnPs in the absence of ascorbate; Caco-2, 96 h, WST-1, no ascorbate.
Data set [2] deals with four tumour cell lines (Caco-2, HCT116, 4T1 and Hela). Description: WST-1-based cytotoxicity assay, statements across the four tumour cell lines. The note with it: for toxicity of MnP in its own right: absence of ascorbate, 30 µM MnP, HCT116, 4T1, Hela; for effect of low levels on the cell: Figures 5 and 6; for cytotoxicity relative to MnTnHex-2-PyP^5+ in the presence of ascorbate: slopes of curves in Figure 5.

The test system of data set [3] is 4T1 mouse breast carcinoma cells. Description: Clonogenic assay, 4T1. It counts as cell-based. The following applies: 4T1, ascorbate 1 mM or MnTnHex-2-PyP^5+ 15 and 30 µM alone, 24 h.
In data set [4] the test system is HCT116 human colorectal carcinoma cells. Description: Clonogenic assay, HCT116. It counts as cell-based. The note with it: HCT116, ascorbate 0.5 mM or MnTnHex-2-PyP^5+ 15 and 30 µM alone, 24 h.
For data set [5], the system named is 4T1 tumour cells. Description: LCMS/MS analysis of MnTnHex-2-PyP^5+ levels in 4T1 cells. It is filed as in vitro ADME, mouse. The gist of the method: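 4T1 cells at 1,440,000 per plate in 10 mL DMEM (high glucose, 10% FBS), attached 24 h (~80% confluence), then given 0.5 or 1 mM ascorbate, 5, 15 or 30 µM porphyrin, or combinations, for 24 h. PBS-rinsed, RIPA-lysed on ice, sonicated, spun; lysate porphyrin by LC-MS/MS normalised to Bradford protein. Intracellular concentration calculated assuming 2.19 µL cell volume/mg protein.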

Data set [6] in a line: MnTnHex-2-PyP^5+ levels in tumour and muscle by LCMS/MS. It counts as in vivo, Balb/c mice. The gist of the method:
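Female Balb/c mice (6–8 weeks, ~22 g) bearing subcutaneous flank 4T1 tumours (10^6 cells), treated from ~200 mm3 for 15 days with porphyrin 1 mg/kg twice daily sc, with or without sodium ascorbate 2 g/kg twice daily ip given 1 h later. Tumour and opposite-leg muscle homogenised, deproteinised with 1% acetic acid in methanol, dried, reconstituted; porphyrin by LC-MS/MS, µM in homogenate.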

For data set [7] the following is noted: cited from earlier work; for SOD activity log kcat (O2^·−): cyt c assay, 0.05 M phosphate buffer, pH 7.8, 25 ± 1°C.
For data set [8] the following is noted: plastic-backed silica-gel TLC plates, 1:1:8 = KNO3(sat):H2O:CH3CN; cited from earlier work.
The nature of data set [9]: Metal-centered reduction potential E1/2 for Mn^IIIP/Mn^IIP redox couple. It counts as physicochemical.
The nature of data set [10]: n-octanol-water partition coefficient, log Pow. It is filed as physicochemical.
Data set [11] concerns Caco-2 cells. Description: Identification of species involved in cytotoxicity. It is filed as cell-based, human. Put shortly: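 Caco-2 cells at 10,000/well in alpha-MEM with 10% FBS; after 24 h at 37°C, 5% CO2, exposed to 30 µM Mn porphyrin, 3.3 mM ascorbate or both, with or without 1,500 units/mL catalase or 5 mM mannitol, for 96 h. Cells PBS-washed, WST-1 added for 2 h at 37°C, A450/595 read, % viability versus no-drug cells after cell-free blank subtraction.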

The subject of data set [12] is SOD-deficient E. coli. The note with it: cited from earlier work; for efficacy in protecting SOD-deficient E. coli: ortho vs meta.
Data set [13] can be described thus: Rate constant for the oxidation of Mn^IIP with oxygen. The note with it: estimated from Mn^IITM-4-PyP^4+ value and structure-activity relationship.
The conditions of data set [14]: cited from earlier work.

Data on 6 molecules can be found in PMC3500602 (Free radical research, 2011).

Usually IC50 stands for the concentration that gives 50% inhibition.

With `CCCCCC[n+]1ccccc1-c1c2nc(c(-c3cccc[n+]3CCCCCC)c3ccc([n-]3)c(-c3cccc[n+]3CCCCCC)c3nc(c(-c4cccc[n+]4CCCCCC)c4ccc1[n-]4)C=C3)C=C2.[Mn+3]` [MnTnHex-2-PyP^5+, Mn(III) meso-tetrakis(N-n-hexylpyridinium-2-yl)porphyrin], in data set [1], the IC50 was 170 µM. Besides, the “toxicity of MnP in its own right” value in data set [2] is recorded as “exerted toxicity”. In addition, the “ability to produce colonies, single agent” value in data set [3] and in data set [4] was “did not affect” each time. Also, in data set [5] (30 µM MnP in medium), the “MnP concentration in the cells relative to the medium” value is listed as ~ 4 times. The “more MnP found within cells with MnP/ascorbate compared to MnP alone” value in [5] (4T1 cells, depending on concentrations of ascorbate and porphyrin) is recorded as at most 29%. In [6] (MnP/ascorbate vs MnP treated mice, muscle), the “enhancement of MnP accumulation by ascorbate in muscle” value came out at 54%. In data set [6] (MnP/ascorbate vs MnP treated mice, tumour), the “enhancement of MnP accumulation by ascorbate in tumour” value amounted to 33%. Besides, the “accumulation in tumour relative to muscle from the opposite leg” value in [6] (MnTnHex-2-PyP^5+ 1 mg/kg twice daily sc, tissue homogenates) is listed as “higher accumulation in tumour”. Besides, the “SOD activity log kcat (O2^·−)” value in data set [7] was 7.48.

On to `C[n+]1ccc(-c2c3nc(c(-c4cc[n+](C)cc4)c4ccc([n-]4)c(-c4cc[n+](C)cc4)c4nc(c(-c5cc[n+](C)cc5)c5ccc2[n-]5)C=C4)C=C3)cc1.[Mn+3]` [MnTM-4-PyP^5+, Mn(III) meso-tetrakis(N-methylpyridinium-4-yl)porphyrin, reference compound], for which the “SOD activity log kcat (O2^·−)” value in data set [7] is given as 6.58. Further, the “Lipophilicity Rf” value in [8] is listed as 0.064.

Turning to `CCCCCC[n+]1cccc(-c2c3nc(c(-c4ccc[n+](CCCCCC)c4)c4ccc([n-]4)c(-c4ccc[n+](CCCCCC)c4)c4nc(c(-c5ccc[n+](CCCCCC)c5)c5ccc2[n-]5)C=C4)C=C3)c1.[Mn+3]` [MnTnHex-3-PyP^5+, Mn(III) meso-tetrakis(N-n-hexylpyridinium-3-yl)porphyrin], in data set [9], the “E1/2 difference relative to MnTE-2-PyP^5+ (more negative)” value is given as about 150 mV and the “E1/2 difference relative to MnTnHex-2-PyP^5+ (less positive / more negative)” value is ~ 250 mV. Moreover, in data set [10], the “fold more lipophilic than MnTnHex-2-PyP^5+” value was ~ 10 fold. In addition, the IC50 in data set [1] was 140 µM. In addition, in [2], the “toxicity of MnP in its own right” value is given as “not significantly toxic” and the “effect of low levels on the cell” value is listed as “beneficial”. In data set [11] (Caco-2, 30 µM MnP, no ascorbate, Figure 9), the “toxicity of MnP by itself to Caco-2 cells” value is listed as “less toxic”. Further, the “effect of mannitol on cytotoxicity” value in data set [11] (Caco-2, 5 mM mannitol, 4 days) was “blocked significantly”. The “SOD activity log kcat (O2^·−)” value in data set [7] is listed as 6.64. Moreover, the “accumulation within E. coli cell relative to MnTnHex-2-PyP^5+” value in [12] (absence of exogenous reductant) is “several-fold more”.

`CC[n+]1ccccc1-c1c2nc(c(-c3cccc[n+]3CC)c3ccc([n-]3)c(-c3cccc[n+]3CC)c3nc(c(-c4cccc[n+]4CC)c4ccc1[n-]4)C=C3)C=C2.[Mn+3]` [MnTE-2-PyP^5+, Mn(III) meso-tetrakis(N-ethylpyridinium-2-yl)porphyrin]: the “E1/2 difference relative to MnTnHex-2-PyP^5+ (less positive / more negative)” value in data set [9] is given as ~ 100 mV. In data set [1], the IC50 was 470 µM. The “cytotoxicity relative to MnTnHex-2-PyP^5+ in the presence of ascorbate” value in data set [2] (4T1, Hela) was “more cytotoxic”; in data set [2] (HCT116, Caco-2), “equally”. Moreover, in data set [2], the “effect of low levels on the cell” value is listed as “beneficial”. Moreover, in data set [7], the “fold more potent SOD mimic than meta MnTE-3-PyP^5+” value is listed as 10 fold. For the same molecule, in data set [7], the “SOD activity log kcat (O2^·−)” value is reported as 7.76. Besides, the “efficacy in protecting SOD-deficient E. coli” value in [12] was “equally efficacious”.

In the case of `CC[n+]1ccccc1-c1c2nc(c(-c3cccc[n+]3CC)c3ccc([n-]3)c(-c3cccc[n+]3CC)c3nc(c(-c4cccc[n+]4CC)c4ccc1[n-]4)C=C3)C=C2.[Mn+2]` [Mn^IITE-2-PyP^4+], the “rate constant for the reaction with O2” value in data set [13] is 80000 M⁻¹ s⁻¹.

Turning to `CC[n+]1cccc(-c2c3nc(c(-c4ccc[n+](CC)c4)c4ccc([n-]4)c(-c4ccc[n+](CC)c4)c4nc(c(-c5ccc[n+](CC)c5)c5ccc2[n-]5)C=C4)C=C3)c1.[Mn+3]` [MnTE-3-PyP^5+, Mn(III) meso-tetrakis(N-ethylpyridinium-3-yl)porphyrin, reference compound], the “fold more lipophilic than ortho MnTE-2-PyP^5+” value in data set [14] is reported as 10 fold. Also, in [12], the “fold more accumulation within E. coli cell than MnTE-2-PyP^5+” value is reported as 10 fold and the “efficacy in protecting SOD-deficient E. coli” value is given as “equally efficacious”.
